Measured values: ChEMBL document CHEMBL4130551, “1,2,4-Thiadiazolidin-3,5-diones as novel hydrogen sulfide donors” (Eur J Med Chem, 2018)
pEC50: −log10 of the molar value. Active and inactive are the calls of the source. The rule behind the calls is not given here.

Legend:
Thoracic aorta [1] = assay: Vasorelaxant activity in CD-1 mouse thoracic aorta rings assessed as inhibition of L-phenylephrine-induced contraction; type: functional, tissue-based; conditions: CD-1, Thoracic aorta
How it was run: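 Isolated aortic rings precontracted with phenylephrine (1 µM). Cumulative concentration–response curves of each donor (10 nM–300 µM) or DMSO vehicle. EC50 taken from the curves.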

Thoracic aorta [2] = assay: Vasorelaxant activity in CD-1 mouse thoracic aorta rings assessed as inhibition of L-phenylephrine-induced contraction at 100 uM relative to control; type: functional; conditions: CD-1, Thoracic aorta
How it was run: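 Isolated aortic rings precontracted with phenylephrine (1 µM). Cumulative donor concentrations (10 nM–300 µM) or DMSO vehicle. Emax is the maximal relaxation obtained.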

[3] = Drug metabolism in PBS buffer assessed as H2S release by measuring time required for 50% of maximum H2S release at steady state at 1 mM after 30 mins in presence of 4 mM L-cysteine by amperometric method; type: physicochemical; conditions: 0.5 h, 1000 µM
How it was run: (§1)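 Amperometric real-time H2S detection at room temperature in assay buffer (10x PBS diluted 1:10 in distilled water). Donor added from DMSO stock to a final 1 mM, 1% DMSO, with 4 mM L-cysteine added where the protocol required. Recorded for 30 min. Curves computer-fitted. TCM50 is the time to reach ½ Cmax. Mean ± SE of 5 experiments.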

[4] = Drug level in pH 7.4 PBS buffer treated with 2,4-Diphenyl-1,2,4-thiadiazoline-3,5-dione at 0.5 mmol after 5 to 60 mins in presence of cysteine by HPLC-MS analysis; type: physicochemical
[5] = Stability in pH 7.4 PBS buffer at 0.5 mmol after 30 mins in presence of cysteine by HPLC analysis; type: physicochemical; conditions: PBS buffer with cysteine, read-out: Stability
[6] = Drug metabolism in pH 7.4 PBS buffer assessed as phenyl(phenylcarbamoyl)carbamothioic S-acid formation at 0.5 mmol after 5 to 60 mins in presence of cysteine by HPLC-MS analysis; type: physicochemical
[7] = Stability in pH 7.4 PBS buffer at 0.5 mmol after 5 mins in presence of cysteine by HPLC analysis; type: physicochemical; conditions: PBS buffer with cysteine, read-out: Stability
Thoracic aorta [8] = assay: Vasorelaxant activity in CD-1 mouse endothelium denuded thoracic aorta rings assessed as inhibition of L-phenylephrine-induced contraction; type: functional, tissue-based
[9] = Drug metabolism in pH 7.4 PBS buffer at 0.5 mmol after 5 to 60 mins in presence of S-methyl cysteine by ESI-MS analysis; type: physicochemical
[10] = Drug metabolism in water at 0.5 mmol after 5 to 60 mins by ESI-MS analysis; type: physicochemical; conditions: buffer
[11] = Drug metabolism in PBS buffer assessed as H2S release by measuring time required for 50% of maximum H2S release at steady state at 1 mM after 30 mins by amperometric method; type: physicochemical; conditions: 0.5 h, 1000 µM; how it was run: as §1
[12] = Drug level in pH 7.4 PBS buffer treated with 2,4-Diphenyl-1,2,4-thiadiazoline-3,5-dione at 0.5 mmol after 5 to 60 mins in presence of glutathione by ESI-MS analysis; type: physicochemical

Compound | pEC50 (Thoracic aorta [1]) | Time [3] | Emax at 100 µM (Thoracic aorta [2]) | also measured
O=C(S)N(C(=O)Nc1ccccc1)c1ccccc1 |  |  |  | Drug metabolism [4]: Metabolite_Detected
NC(CSSC(=O)N(C(=O)Nc1ccccc1)c1ccccc1)C(=O)O (centres undefined) |  |  |  | Drug metabolism [4]: Metabolite_Detected
NC(CSSCC(N)C(=O)O)C(=O)O (centres undefined) |  |  |  | Drug metabolism [4]: Metabolite_Detected
O=c1sn(-c2ccccc2)c(=O)n1-c1ccccc1 | 5.77 | 12.01 min | 99.7% | remaining at 0.5 h, 0.5 mmol [5]: 15%; Drug metabolism [6]: Metabolite_Detected; remaining at 5 min, 0.5 mmol [7]: 82%; inhibition (Thoracic aorta [8]): Active; Drug metabolism [9]: Metabolite_Notdetected; Drug metabolism [10]: Metabolite_Notdetected
O=c1sn(-c2ccccc2)c(=O)n1Cc1ccccc1 |  | 11.4 min |  | Time [11]: 9.56 min
O=C(Nc1ccccc1)Nc1ccccc1 [DIPHENYLUREA] |  |  |  | Drug metabolism [4]: Metabolite_Detected
N[C@@H](CCC(=O)N[C@@H](CSSC(=O)N(C(=O)Nc1ccccc1)c1ccccc1)C(=O)NCC(=O)O)C(=O)O |  |  |  | Drug metabolism [12]: Metabolite_Detected

Continued, in another order:

pEC50 (Thoracic aorta [1]) | Time [3] | Compound | Emax at 100 µM (Thoracic aorta [2]) | also measured
5.80 | 13.25 min | COc1ccc(-n2sc(=O)n(-c3ccccc3)c2=O)cc1 | 100% | 
5.41 | 9.52 min | O=c1sn(-c2ccc(F)cc2)c(=O)n1-c1ccccc1 | 94.3% | 
5.68 | 15.36 min | COc1ccc(-n2sc(=O)n(-c3ccc(Cl)cc3)c2=O)cc1 | 98.6% | 
5.72 | 13.93 min | COc1ccc(-n2sc(=O)n(C3CCCCC3)c2=O)cc1 | 97.7% | 
5.82 | 13.25 min | COc1ccc(-n2sc(=O)n(-c3ccc(C)cc3)c2=O)cc1 | 99% | 
5.52 | 14.8 min | COc1ccc(-n2sc(=O)n(-c3ccc(OC)cc3)c2=O)cc1 | 95% | 
 | 15.75 min | COc1ccc(-n2sc(=O)n(Cc3ccccc3)c2=O)cc1 |  | Time [11]: 13.46 min
5.89 | 13.84 min | Cc1ccc(-n2sc(=O)n(-c3ccccc3)c2=O)cc1 | 94.5% | 
